Experimental data taken from ChEMBL document CHEMBL3120099, “Novel S1P(1) receptor agonists--part 2: from bicyclo[3.1.0]hexane-fused thiophenes to isobutyl substituted thiophenes” (J Med Chem, 2014).

test system: not listed separately; test: Plasma concentration in Wistar rat at 10 mg/kg, po after 6 hrs; assay type: ADME, organism-based; parameters: dose 10 mg/kg, route oral; details: not given

concentration at 6 h [ng/mL]	Structure (SMILES)
190	CCc1ccc(-c2nc(-c3cc(C)c(OCC(O)CNC(=O)CO)c(C)c3)no2)s1 (racemic)

test system: not listed separately; test: AUC (0 to 6.4 hrs) in Wistar rat mesenteric lymph at 10 mg/kg, po; assay type: ADME, organism-based, Mesenteric lymph node; parameters: time < 6.4 hr, dose 10 mg/kg, route oral; details: in vivo

AUC [ng/mL/h]	Structure (SMILES)
31300	CCc1cc(-c2noc(-c3sc(CC)c4c3CCC(C)(C)C4)n2)cc(C)c1OC[C@@H](O)CO

test system: not listed separately; test: Cmax in Wistar rat plasma at 10 mg/kg, po; assay type: ADME, organism-based; parameters: dose 10 mg/kg, route oral; details: not given
Summary of the method: (§1)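 Male Wistar rats given 10 mg/kg orally in 5% DMSO/succinylated gelatin. At selected times, anesthesia with thiobutobarbital 150 mg/kg ip, laparotomy and thoracic lymph duct catheter. Mesenteric lymph collected for at least 10 min, with a plasma sample at mid-collection. Methanol precipitation, then LC-MS-MS with internal standard.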

Cmax [ng/mL]	Structure (SMILES)
813	CCc1cc(-c2noc(-c3sc(CC)c4c3CCC(C)(C)C4)n2)cc(C)c1OCCNCCC(=O)O
376	CCc1cc(-c2noc(-c3sc(CC)c4c3CCC(C)(C)C4)n2)cc(C)c1OC[C@@H](O)CO

test system: not listed separately; test: Tmax in Wistar rat mesenteric lymph at 10 mg/kg, po; assay type: ADME, organism-based, Mesenteric lymph node; parameters: dose 10 mg/kg, route oral; details: not given; summary of the method: as §1

Tmax [h]	Structure (SMILES)
0.75	CCc1cc(-c2noc(-c3sc(CC)c4c3CCC(C)(C)C4)n2)cc(C)c1OCCNCCC(=O)O
1.4	CCc1cc(-c2noc(-c3sc(CC)c4c3CCC(C)(C)C4)n2)cc(C)c1OC[C@@H](O)CO

test system: not listed separately; test: Plasma concentration in Wistar rat at 10 mg/kg, po after 24 hrs; assay type: ADME, organism-based; parameters: dose 10 mg/kg, route oral; details: not given

concentration at 24 h [ng/mL]	Structure (SMILES)
< 2	CCc1ccc(-c2nc(-c3cc(C)c(OCC(O)CNC(=O)CO)c(C)c3)no2)s1 (racemic)

test system: Plasma; test: AUC (0 to 6.4 hrs) in Wistar rat plasma at 10 mg/kg, po; assay type: ADME, organism-based; parameters: time < 6.4 hr, dose 10 mg/kg, route oral; details: in vivo

AUC [ng/mL/h]	Structure (SMILES)
1880	CCc1cc(-c2noc(-c3sc(CC)c4c3CCC(C)(C)C4)n2)cc(C)c1OC[C@@H](O)CO

test system: not listed separately; test: AUC (0 to 24 hrs) in Wistar rat mesenteric lymph at 10 mg/kg, po; assay type: ADME, organism-based, Mesenteric lymph node; parameters: time < 24 hr, dose 10 mg/kg, route oral; details: in vivo

AUC [ng·h/mL]	Structure (SMILES)
60400	CCc1cc(-c2noc(-c3sc(CC)c4c3CCC(C)(C)C4)n2)cc(C)c1OCCNCCC(=O)O

test system: Plasma; test: AUC (0 to 24 hrs) in Wistar rat plasma at 10 mg/kg, po; assay type: ADME, organism-based; parameters: time < 24 hr, dose 10 mg/kg, route oral; details: in vivo

AUC [ng·h/mL]	Structure (SMILES)
16300	CCc1cc(-c2noc(-c3sc(CC)c4c3CCC(C)(C)C4)n2)cc(C)c1OCCNCCC(=O)O

test system: not listed separately; test: Cmax in Wistar rat mesenteric lymph at 10 mg/kg, po; assay type: ADME, organism-based, Mesenteric lymph node; parameters: dose 10 mg/kg, route oral; details: not given; summary of the method: as §1

Cmax [ng/mL]	Structure (SMILES)
9530	CCc1cc(-c2noc(-c3sc(CC)c4c3CCC(C)(C)C4)n2)cc(C)c1OCCNCCC(=O)O
9050	CCc1cc(-c2noc(-c3sc(CC)c4c3CCC(C)(C)C4)n2)cc(C)c1OC[C@@H](O)CO

target: Sphingosine 1-phosphate receptor 1 (Homo sapiens, UniProt P21453); test: Agonist activity at human recombinant S1P1 receptor expressed in CHO cells assessed as membrane-bound 35S-GTPgammaS incubated 30 mins prior to substrate addition measured after 1 hr by topcount scintillation counting analysis; assay type: functional, cell-based; details: not given
Sequence (P21453 whole entry): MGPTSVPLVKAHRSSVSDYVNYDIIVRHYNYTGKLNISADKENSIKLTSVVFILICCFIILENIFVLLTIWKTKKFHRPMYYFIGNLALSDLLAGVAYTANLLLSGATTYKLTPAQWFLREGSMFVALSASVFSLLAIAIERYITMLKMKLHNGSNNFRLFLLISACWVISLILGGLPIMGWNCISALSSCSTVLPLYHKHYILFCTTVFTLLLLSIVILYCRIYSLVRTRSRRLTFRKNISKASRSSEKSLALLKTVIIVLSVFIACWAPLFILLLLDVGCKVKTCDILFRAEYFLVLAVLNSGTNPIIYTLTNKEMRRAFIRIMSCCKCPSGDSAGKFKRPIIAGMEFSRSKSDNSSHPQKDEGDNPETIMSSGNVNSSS

EC50 [nM]	Structure (SMILES)
1.4	CCc1cc(-c2noc(-c3sc(CC)c4c3CCC(C)(C)C4)n2)cc(C)c1OCCNCCC(=O)O
4.3	CCc1ccc(-c2nc(-c3cc(C)c(OCC(O)CNC(=O)CO)c(C)c3)no2)s1 (racemic)
2.4	CCc1cc(-c2noc(-c3sc(CC)c4c3CCC(C)(C)C4)n2)cc(C)c1OC[C@@H](O)CO

test system: not listed separately; test: Plasma concentration in Wistar rat at 10 mg/kg, po after 3 hrs; assay type: ADME, organism-based; parameters: dose 10 mg/kg, route oral; details: not given

concentration at 3 h [ng/mL]	Structure (SMILES)
490	CCc1ccc(-c2nc(-c3cc(C)c(OCC(O)CNC(=O)CO)c(C)c3)no2)s1 (racemic)

test system: not listed separately; test: Lipophilicity, log D of the compound at pH 7.4; assay type: physicochemical; details: buffer

logD	Structure (SMILES)
4.9	CCc1cc(-c2noc(-c3sc(CC)c4c3CCC(C)(C)C4)n2)cc(C)c1OCCNCCC(=O)O
5.4	CCc1cc(-c2noc(-c3sc(CC)c4c3CCC(C)(C)C4)n2)cc(C)c1OC[C@@H](O)CO

target: Sphingosine 1-phosphate receptor 3 (Homo sapiens, UniProt Q99500); test: Agonist activity at human recombinant S1P3 receptor expressed in CHO cells assessed as membrane-bound 35S-GTPgammaS incubated 30 mins prior to substrate addition measured after 1 hr by topcount scintillation counting analysis; assay type: functional, cell-based; details: not given
Sequence (Q99500 whole entry): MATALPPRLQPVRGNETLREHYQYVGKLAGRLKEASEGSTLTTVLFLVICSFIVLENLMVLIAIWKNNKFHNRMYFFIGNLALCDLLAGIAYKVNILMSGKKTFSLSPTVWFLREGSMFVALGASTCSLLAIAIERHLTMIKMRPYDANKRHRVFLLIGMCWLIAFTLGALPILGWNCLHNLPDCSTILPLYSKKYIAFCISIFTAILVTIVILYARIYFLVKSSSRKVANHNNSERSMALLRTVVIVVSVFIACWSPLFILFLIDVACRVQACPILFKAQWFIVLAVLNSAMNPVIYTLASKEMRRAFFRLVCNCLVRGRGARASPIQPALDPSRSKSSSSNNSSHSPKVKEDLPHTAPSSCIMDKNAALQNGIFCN

EC50 [nM]	Structure (SMILES)
5.8	CCc1cc(-c2noc(-c3sc(CC)c4c3CCC(C)(C)C4)n2)cc(C)c1OCCNCCC(=O)O
1860	CCc1ccc(-c2nc(-c3cc(C)c(OCC(O)CNC(=O)CO)c(C)c3)no2)s1 (racemic)
15	CCc1cc(-c2noc(-c3sc(CC)c4c3CCC(C)(C)C4)n2)cc(C)c1OC[C@@H](O)CO

test system: not listed separately; test: Tmax in Wistar rat plasma at 10 mg/kg, po; assay type: ADME, organism-based; parameters: dose 10 mg/kg, route oral; details: not given; summary of the method: as §1

Tmax [h]	Structure (SMILES)
8	CCc1cc(-c2noc(-c3sc(CC)c4c3CCC(C)(C)C4)n2)cc(C)c1OCCNCCC(=O)O
6.4	CCc1cc(-c2noc(-c3sc(CC)c4c3CCC(C)(C)C4)n2)cc(C)c1OC[C@@H](O)CO
